Assay results from ChEMBL document CHEMBL1144893, “Discovery of a potent and selective protein kinase CK2 inhibitor by high-throughput docking” (J Med Chem, 2003).
Each block holds one compound with its values, some of them ahead of it.

Columns and labels:
[1] = biological target: T1, Casein kinase II (Homo sapiens) (UniProt P67870+P68400+P19784); assay: Inhibition of Casein kinase 2 at 10 uM; format: protein-complex assay
[2] = biological target: Vascular endothelial growth factor receptor 3 (Homo sapiens) (UniProt P35916); settings: 10 uM
[3] = biological target: Vascular endothelial growth factor receptor 2 (Homo sapiens) (UniProt P35968); assay: Inhibition of Kinase insert domain receptor (VEGFR2) at 10 uM
Summary of the method: (§1)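 Filter-binding assay with recombinant GST-fused kinase domains expressed in baculovirus and purified over glutathione sepharose. [33P]-ATP was the phosphate donor and polyGluTyr (4:1) the acceptor. ATP was near Km: KDR, Flt-1, FGFR-1, Tek 8.0 μM; PDGFR-β, c-Kit, c-Met 1.0 μM; c-abl 5 μM; Her-1, Her-2 2.0 μM; c-Src 20 μM; IGF-1R 30 μM.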

[4] = biological target: Cyclin-dependent kinase 1 (Homo sapiens) (UniProt P06493); assay: Inhibition of Cyclin dependent kinase 1 at 10 uM
Summary of the method: (§2)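 Run under conditions optimized for each kinase, with ATP near the enzyme's Km: CDK1 7.5 μM, PKA 50 μM.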

[5] = biological target: Tyrosine-protein kinase ABL1 (Homo sapiens) (UniProt P00519); assay: Inhibition of c-Abl tyrosine kinase at 10 uM; summary of the method: as §1
[6] = biological target: Epidermal growth factor receptor (Homo sapiens) (UniProt P00533); assay: Inhibition of protein kinase HER-1 at 10 uM; summary of the method: as §1
[7] = biological target: Mast/stem cell growth factor receptor Kit (Homo sapiens) (UniProt P10721); assay: Inhibition of Protein kinase Kit at 10 uM; summary of the method: as §1
[8] = biological target: Fibroblast growth factor receptor 1 (Homo sapiens) (UniProt P11362); assay: Inhibition of Protein kinase fibroblast growth factor receptor 1 at 10 uM; summary of the method: as §1
[9] = biological target: T1, Casein kinase II (Homo sapiens)
[10] = biological target: Serine/threonine-protein kinase AKT (Homo sapiens) (UniProt P31751+Q9Y243+P31749); assay: Inhibition of Protein kinase B at 10 uM; format: protein assay
[11] = biological target: 3-phosphoinositide-dependent protein kinase 1 (Homo sapiens) (UniProt O15530); assay: Inhibition of Phosphatidylinositol-trisphosphate-dependent kinase 1 at 10 uM
[12] = biological target: Receptor-type tyrosine-protein kinase FLT3 (Homo sapiens) (UniProt P36888); assay: Inhibition of Protein kinase Flt-3 at 10 uM
[13] = biological target: Vascular endothelial growth factor receptor 1 (Homo sapiens) (UniProt P17948); assay: Inhibition of Protein kinase Flt-1 at 10 uM; summary of the method: as §1
[14] = biological target: Proto-oncogene tyrosine-protein kinase Src (Homo sapiens) (UniProt P12931); assay: Inhibition of Protein kinase Src at 10 uM; summary of the method: as §1
[15] = biological target: Angiopoietin-1 receptor (Homo sapiens) (UniProt Q02763); assay: Inhibition of Protein kinase TEK at 10 uM; summary of the method: as §1
[16] = biological target: Insulin-like growth factor 1 receptor (Homo sapiens) (UniProt P08069); assay: Inhibition of Type 1 insulin like growth factor receptor at 10 uM; summary of the method: as §1
[17] = biological target: cAMP-dependent protein kinase (PKA) (Homo sapiens) (UniProt P22694+P17612+P22612); assay: Inhibition of Protein kinase A at 10 uM; format: protein assay; summary of the method: as §2
[18] = biological target: Receptor tyrosine-protein kinase erbB-2 (Homo sapiens) (UniProt P04626); assay: Inhibition of protein kinase HER-2 at 10 uM; summary of the method: as §1
[19] = biological target: RAF proto-oncogene serine/threonine-protein kinase (Homo sapiens) (UniProt P04049); settings: 10 uM
[20] = biological target: Hepatocyte growth factor receptor (Homo sapiens) (UniProt P08581); assay: Inhibition of Protein kinase Met at 10 uM; summary of the method: as §1
[21] = biological target: Insulin receptor (Homo sapiens) (UniProt P06213); assay: Inhibition of Insulin receptor at 10 uM
[22] = biological target: Platelet-derived growth factor receptor beta (Homo sapiens) (UniProt P09619); assay: Inhibition of Platelet derived growth factor receptor beta at 10 uM; summary of the method: as §1

RAF proto-oncogene serine/threonine-protein kinase (Homo sapiens), sequence (P04049 whole entry): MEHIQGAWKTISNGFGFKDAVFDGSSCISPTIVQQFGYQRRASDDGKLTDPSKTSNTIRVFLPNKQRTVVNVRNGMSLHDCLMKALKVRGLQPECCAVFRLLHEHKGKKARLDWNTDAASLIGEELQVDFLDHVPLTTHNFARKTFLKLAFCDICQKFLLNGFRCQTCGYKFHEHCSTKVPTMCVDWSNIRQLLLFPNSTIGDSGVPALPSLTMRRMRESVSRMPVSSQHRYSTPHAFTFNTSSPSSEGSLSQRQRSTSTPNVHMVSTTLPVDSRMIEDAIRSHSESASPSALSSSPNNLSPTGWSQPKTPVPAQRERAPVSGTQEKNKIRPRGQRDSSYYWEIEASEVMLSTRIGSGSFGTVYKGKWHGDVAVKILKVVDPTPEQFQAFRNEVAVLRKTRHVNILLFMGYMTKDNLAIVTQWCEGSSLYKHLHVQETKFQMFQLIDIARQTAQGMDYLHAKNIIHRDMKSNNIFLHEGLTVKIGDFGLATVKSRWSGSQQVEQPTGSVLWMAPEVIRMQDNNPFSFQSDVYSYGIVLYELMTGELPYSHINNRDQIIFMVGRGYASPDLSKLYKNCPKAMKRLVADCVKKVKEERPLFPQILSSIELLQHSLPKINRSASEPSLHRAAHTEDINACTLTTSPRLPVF
Receptor tyrosine-protein kinase erbB-2 (Homo sapiens), sequence (P04626 whole entry): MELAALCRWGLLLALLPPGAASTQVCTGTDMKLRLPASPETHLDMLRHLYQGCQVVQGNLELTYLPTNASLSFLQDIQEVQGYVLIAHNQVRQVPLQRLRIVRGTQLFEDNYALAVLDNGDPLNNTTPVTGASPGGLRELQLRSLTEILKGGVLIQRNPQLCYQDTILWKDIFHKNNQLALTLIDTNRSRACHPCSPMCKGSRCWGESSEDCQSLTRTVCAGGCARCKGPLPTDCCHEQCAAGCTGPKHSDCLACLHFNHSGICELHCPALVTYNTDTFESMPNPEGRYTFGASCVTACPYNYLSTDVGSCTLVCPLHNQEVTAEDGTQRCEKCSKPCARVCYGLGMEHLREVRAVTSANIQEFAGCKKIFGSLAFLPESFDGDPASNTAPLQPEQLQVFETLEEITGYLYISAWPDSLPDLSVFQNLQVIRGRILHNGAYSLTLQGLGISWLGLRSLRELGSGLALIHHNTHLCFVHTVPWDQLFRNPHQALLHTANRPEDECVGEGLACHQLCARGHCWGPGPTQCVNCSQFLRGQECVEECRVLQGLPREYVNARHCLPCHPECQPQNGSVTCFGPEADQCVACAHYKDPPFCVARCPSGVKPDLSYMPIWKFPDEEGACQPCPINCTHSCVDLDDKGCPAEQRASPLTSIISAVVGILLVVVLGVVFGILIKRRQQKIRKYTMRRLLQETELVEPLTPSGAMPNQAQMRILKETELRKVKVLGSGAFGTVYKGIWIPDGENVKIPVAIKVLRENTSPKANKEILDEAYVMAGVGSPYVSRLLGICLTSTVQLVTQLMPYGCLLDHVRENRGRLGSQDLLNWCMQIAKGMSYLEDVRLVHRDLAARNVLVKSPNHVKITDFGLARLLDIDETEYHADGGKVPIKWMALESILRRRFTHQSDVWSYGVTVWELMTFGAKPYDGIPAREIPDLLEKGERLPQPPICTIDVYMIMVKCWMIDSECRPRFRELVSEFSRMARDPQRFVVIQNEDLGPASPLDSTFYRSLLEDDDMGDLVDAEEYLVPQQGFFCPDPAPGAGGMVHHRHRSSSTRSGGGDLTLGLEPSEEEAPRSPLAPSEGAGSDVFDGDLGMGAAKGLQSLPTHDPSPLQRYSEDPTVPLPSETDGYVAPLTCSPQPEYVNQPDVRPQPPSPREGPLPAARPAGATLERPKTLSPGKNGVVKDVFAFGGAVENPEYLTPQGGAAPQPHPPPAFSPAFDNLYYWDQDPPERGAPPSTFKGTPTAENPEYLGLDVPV
Vascular endothelial growth factor receptor 3 (Homo sapiens), sequence (P35916 whole entry, the tested form may be a part): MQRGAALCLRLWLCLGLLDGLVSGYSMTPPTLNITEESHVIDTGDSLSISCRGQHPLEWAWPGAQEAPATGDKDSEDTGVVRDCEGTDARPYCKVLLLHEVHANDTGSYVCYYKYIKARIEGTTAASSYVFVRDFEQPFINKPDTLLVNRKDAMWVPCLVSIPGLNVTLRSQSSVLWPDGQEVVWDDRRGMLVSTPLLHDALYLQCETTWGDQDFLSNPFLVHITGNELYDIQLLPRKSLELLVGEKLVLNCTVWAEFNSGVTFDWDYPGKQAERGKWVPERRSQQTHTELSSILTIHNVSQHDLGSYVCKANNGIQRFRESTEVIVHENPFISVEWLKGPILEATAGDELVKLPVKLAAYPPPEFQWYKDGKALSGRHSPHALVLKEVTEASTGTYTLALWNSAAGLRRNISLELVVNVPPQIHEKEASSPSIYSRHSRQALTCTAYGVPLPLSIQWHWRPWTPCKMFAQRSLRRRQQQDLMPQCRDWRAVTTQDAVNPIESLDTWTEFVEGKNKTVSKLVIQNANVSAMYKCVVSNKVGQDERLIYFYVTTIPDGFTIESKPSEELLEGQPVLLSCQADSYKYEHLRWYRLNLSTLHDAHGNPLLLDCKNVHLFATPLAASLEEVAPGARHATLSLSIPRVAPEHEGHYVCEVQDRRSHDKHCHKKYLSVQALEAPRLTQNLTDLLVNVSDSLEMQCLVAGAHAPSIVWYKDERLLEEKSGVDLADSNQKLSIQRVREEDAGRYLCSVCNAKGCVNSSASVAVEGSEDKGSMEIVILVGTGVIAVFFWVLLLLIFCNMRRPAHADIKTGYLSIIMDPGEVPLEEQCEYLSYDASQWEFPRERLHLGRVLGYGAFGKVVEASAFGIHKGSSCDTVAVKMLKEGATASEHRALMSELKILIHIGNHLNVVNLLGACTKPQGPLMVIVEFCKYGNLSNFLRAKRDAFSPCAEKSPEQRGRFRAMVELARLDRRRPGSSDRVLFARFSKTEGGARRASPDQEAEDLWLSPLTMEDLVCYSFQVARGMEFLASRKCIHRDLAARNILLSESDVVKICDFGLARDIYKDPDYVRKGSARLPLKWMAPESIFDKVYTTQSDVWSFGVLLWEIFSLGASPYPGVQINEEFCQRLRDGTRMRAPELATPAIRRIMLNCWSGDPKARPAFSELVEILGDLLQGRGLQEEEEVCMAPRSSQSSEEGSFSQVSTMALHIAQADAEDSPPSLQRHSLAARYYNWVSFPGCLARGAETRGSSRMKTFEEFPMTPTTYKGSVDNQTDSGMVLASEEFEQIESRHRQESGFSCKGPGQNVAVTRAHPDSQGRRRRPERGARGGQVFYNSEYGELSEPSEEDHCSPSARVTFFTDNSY
Angiopoietin-1 receptor (Homo sapiens), sequence (Q02763 whole entry): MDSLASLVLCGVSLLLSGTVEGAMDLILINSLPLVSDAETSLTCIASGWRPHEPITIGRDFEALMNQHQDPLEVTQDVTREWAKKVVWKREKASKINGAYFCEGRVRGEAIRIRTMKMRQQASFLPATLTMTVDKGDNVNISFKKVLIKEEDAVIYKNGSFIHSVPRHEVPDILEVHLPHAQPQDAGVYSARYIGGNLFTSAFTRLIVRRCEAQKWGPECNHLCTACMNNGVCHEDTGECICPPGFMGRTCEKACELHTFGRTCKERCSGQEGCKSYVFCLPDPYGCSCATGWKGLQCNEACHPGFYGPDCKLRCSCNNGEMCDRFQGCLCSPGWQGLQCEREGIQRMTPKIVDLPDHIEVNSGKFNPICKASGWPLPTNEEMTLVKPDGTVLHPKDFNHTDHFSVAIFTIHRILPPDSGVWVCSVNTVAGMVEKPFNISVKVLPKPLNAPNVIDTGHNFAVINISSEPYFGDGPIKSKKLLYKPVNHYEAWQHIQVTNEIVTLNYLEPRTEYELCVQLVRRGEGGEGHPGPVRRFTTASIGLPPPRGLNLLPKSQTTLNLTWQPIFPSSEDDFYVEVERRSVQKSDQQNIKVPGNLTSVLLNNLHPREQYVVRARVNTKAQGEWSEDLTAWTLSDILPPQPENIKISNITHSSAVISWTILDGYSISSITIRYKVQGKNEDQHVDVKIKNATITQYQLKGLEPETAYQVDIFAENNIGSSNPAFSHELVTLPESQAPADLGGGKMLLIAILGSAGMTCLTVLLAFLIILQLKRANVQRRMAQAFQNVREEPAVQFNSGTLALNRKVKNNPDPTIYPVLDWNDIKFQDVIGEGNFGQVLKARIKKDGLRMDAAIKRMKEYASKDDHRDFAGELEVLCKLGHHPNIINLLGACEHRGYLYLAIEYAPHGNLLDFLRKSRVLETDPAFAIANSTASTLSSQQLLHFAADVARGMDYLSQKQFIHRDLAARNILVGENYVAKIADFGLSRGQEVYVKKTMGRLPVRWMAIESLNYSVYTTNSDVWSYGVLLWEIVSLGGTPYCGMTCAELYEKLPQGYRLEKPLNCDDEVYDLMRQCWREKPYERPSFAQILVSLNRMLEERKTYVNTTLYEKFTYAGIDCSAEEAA
3-phosphoinositide-dependent protein kinase 1 (Homo sapiens), sequence (O15530 whole entry): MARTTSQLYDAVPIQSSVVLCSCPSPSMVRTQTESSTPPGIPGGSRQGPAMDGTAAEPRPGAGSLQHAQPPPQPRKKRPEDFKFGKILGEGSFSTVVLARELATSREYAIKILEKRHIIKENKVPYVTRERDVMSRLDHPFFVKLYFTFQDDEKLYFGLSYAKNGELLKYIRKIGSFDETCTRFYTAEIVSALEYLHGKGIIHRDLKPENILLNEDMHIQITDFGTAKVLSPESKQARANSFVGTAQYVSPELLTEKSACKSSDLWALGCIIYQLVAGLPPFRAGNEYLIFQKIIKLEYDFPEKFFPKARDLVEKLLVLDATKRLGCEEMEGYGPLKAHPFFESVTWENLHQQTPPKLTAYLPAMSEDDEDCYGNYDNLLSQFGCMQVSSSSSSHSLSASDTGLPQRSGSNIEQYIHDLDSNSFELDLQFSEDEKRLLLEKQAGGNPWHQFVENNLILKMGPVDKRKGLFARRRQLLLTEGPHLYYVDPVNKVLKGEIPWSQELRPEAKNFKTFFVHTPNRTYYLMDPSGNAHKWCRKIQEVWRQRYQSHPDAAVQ

inhibition [1]: 48%
Structure (SMILES): OCCc1c2ccccc2n2c1nc(O)c1ccccc12

inhibition [2]: 30%
inhibition [3]: 54%
inhibition [4]: 51%
inhibition [5]: 25%
inhibition [6]: 12%
inhibition [7]: 31%
inhibition [8]: 32%
IC50 [9]: 80 nM
inhibition [1]: 97%
inhibition [10]: 30%
inhibition [11]: 9%
inhibition [12]: 41%
inhibition [13]: 21%
inhibition [14]: 0%
inhibition [15]: 36%
inhibition [16]: 44%
inhibition [17]: 51%
inhibition [18]: 29%
inhibition [19]: 30%
inhibition [20]: 40%
inhibition [21]: 23%
inhibition [22]: 11%
Structure (SMILES): O=C(O)Cc1c2ccccc2n2c1[nH]c(=O)c1ccccc12

inhibition [1]: 12%
Structure (SMILES): Cc1c2ccccc2n2c1nc(O)c1ccccc12
